Measurements reported in PubChem BioAssay AID504597 (Broad Institute, 2011).

Tested on: U2OS HRE-luciferase reporter, luminescence, HIF activation
Assay: hypoxia pathway transcriptional activation in cells – U2OS cells, luminescence, dry powder, set 9, dose response (AID 504597)
Method in brief: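 Compound – 8-point series in 3-fold steps, pinned from 7.5 mM stock · Material – human U2OS osteosarcoma cells with stable 3×HRE-driven luciferase reporter · Quantity – 6,000 cells/well · Technique – Steady-Glo luciferase luminescence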

Structure (SMILES)	AC40
Clc1cccc(CNc2nc(-c3ccccn3)nnc2-c2ccccc2)c1	1480 nM
c1ccc(CCNc2nc(-c3ccccn3)nnc2-c2ccccc2)cc1	3210 nM
c1ccc(-c2ccc(CNc3nc(-c4ccccn4)nnc3-c3ccccc3)cc2)cc1	461 nM
CC(C)(C)c1ccc(CNc2nc(-c3ccccn3)nnc2-c2ccccc2)cc1	546 nM
CC(C)(C)CCNc1nc(-c2ccccn2)nnc1-c1ccccc1	1020 nM
c1ccc(-c2cccc(CNc3nc(-c4ccccn4)nnc3-c3ccccc3)c2)cc1	816 nM
